We go through 52 molecules from PubChem BioAssay AID602303 (The Scripps Research Institute Molecular Screening Center, 2012).

Structures are written as SMILES. Calls of active or inactive are those of the source.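 Rule for the calls: active = inhibition of 50% or more; inactive = inhibition below 50%.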

Sequence of Diacylglycerol lipase-beta (Mus musculus) (Q91WC9 whole entry, looked up): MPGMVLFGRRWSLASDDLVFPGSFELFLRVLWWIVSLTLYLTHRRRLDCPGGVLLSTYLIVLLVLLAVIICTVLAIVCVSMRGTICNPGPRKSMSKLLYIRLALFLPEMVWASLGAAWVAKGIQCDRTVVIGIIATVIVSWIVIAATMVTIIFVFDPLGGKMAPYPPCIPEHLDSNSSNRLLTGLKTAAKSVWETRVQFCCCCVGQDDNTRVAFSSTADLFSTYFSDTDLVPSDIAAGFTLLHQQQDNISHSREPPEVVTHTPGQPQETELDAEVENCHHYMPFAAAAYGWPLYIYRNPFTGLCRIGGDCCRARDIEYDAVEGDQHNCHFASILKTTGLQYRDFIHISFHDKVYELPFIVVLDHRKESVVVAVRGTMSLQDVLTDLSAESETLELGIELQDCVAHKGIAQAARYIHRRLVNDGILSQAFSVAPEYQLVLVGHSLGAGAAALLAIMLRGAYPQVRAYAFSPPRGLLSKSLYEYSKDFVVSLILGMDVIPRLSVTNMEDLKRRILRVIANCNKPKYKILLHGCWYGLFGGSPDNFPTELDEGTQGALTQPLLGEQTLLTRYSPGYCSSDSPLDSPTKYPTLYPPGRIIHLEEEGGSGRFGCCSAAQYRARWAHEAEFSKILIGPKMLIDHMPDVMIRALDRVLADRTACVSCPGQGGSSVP

The test has as its target Diacylglycerol lipase-beta (Mus musculus) (UniProt Q91WC9). As to the kind of experiment: DAGLb inhibitors by competitive gel ABPP, late-stage follow-up, biochemical, in-gel fluorescence, overexpressed mouse DAGLb, triazole urea library (AID 602303). Particulars: HEK293T membrane overexpressing mouse DAGLb, gel ABPP FP-Rh; at 0.5 µM; active compounds read high. The procedure, abridged: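 Material: membrane proteome of HEK293T cells transiently overexpressing mouse DAGLb. Doses: single dose, test compound at 500 nM final. Schedule: compound pre-incubation 30 min then probe labeling 30 min, both 37 °C. Measured by: in-gel fluorescence after SDS-PAGE. Controls: DMSO-only enzyme as high control, blank gel region background as low.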
Take `CC1CCN(C(=O)n2ncc(C(O)(c3ccccc3)c3ccccc3)n2)CC1`: the inhibition is 10% (inactive).
Then `O=C(N1CCCC1)n1ncc(-c2ccc([N+](=O)[O-])cc2)n1`, with 35% (inactive).
With `O=C(N1CCC(C(O)(c2ccccc2)c2ccccc2)CC1)n1ncc(C(O)(c2ccccc2)c2ccccc2)n1` the figure was 30% (inactive).
Consider `O=C(N1CCCC1)n1ccnn1`, for which the inhibition is 30% (inactive).
With `CC(C)(O)c1cnn(C(=O)N2CCC(C(C)(C)C)CC2)n1` the figure was 45% (inactive); with `O=C(N1CCCCC1)n1ncc(C(O)c2ccccc2)n1` (configuration not stated), 5% (inactive).
As to `O=C(N1CCCCC1)n1ncc(-c2ccc(Oc3ccccc3)cc2)n1`, the inhibition is 40% (inactive).
With `COC1CCN(C(=O)n2ncc(C(O)(c3ccccc3)c3ccccc3)n2)CC1` the figure was 0% (inactive); with `CN1CCN(C(=O)n2ccnn2)CC1`, 35% (inactive).
Then `C=CCN(CC=C)C(=O)n1ncc(-c2ccc(OC(F)(F)F)cc2)n1`, with 50%; and `CC(C)(C)C1CCN(C(=O)n2nccn2)CC1`, with 35% (inactive).
With `C=CCN(CC=C)C(=O)n1ncc(-c2cc(F)cc(F)c2)n1` the figure was 25% (inactive).
`O=C(N1CCCC1)n1ncc(-c2ccc(Cl)c(Cl)c2)n1`: the inhibition was 30% (inactive).
For the molecule `O=C(N1CCCC1)n1ncc(-c2ccc(OC(F)(F)F)cc2)n1`, the inhibition was 15% (inactive).
Then `O=C(N1CCOCC1)n1ncc(-c2cc(F)cc(F)c2)n1`, with 20% (inactive).
Regarding `C=CCN(CC=C)C(=O)n1ncc(C(O)(c2ccccc2)c2ccccc2)n1`, the inhibition was 60%.
Then `O=C(N1CCC(Cc2ccccc2)CC1)n1ncc(C(O)(c2ccccc2)c2ccccc2)n1`, with 30% (inactive).
Then `O=C(N1CCCCC1Cc1ccccc1)n1ncc(C(O)(c2ccccc2)c2ccccc2)n1` (configuration not stated), with 95%; and `COc1ccc2cc(-c3cnn(C(=O)N4CCCC4)n3)ccc2c1`, with 20% (inactive); and `CCC1CCCCN1C(=O)n1ncc(C(O)(c2ccccc2)c2ccccc2)n1` (configuration not stated), with 10% (inactive).
With `CCN(CC)C(=O)n1ncc(C(O)(c2ccccc2)c2ccccc2)n1` the figure was 5% (inactive); with `CC(C)(O)c1cnn(C(=O)N2CCCC2)n1`, 25% (inactive).
Consider `O=C(N1CCOCC1)n1ncc(-c2ccccc2)n1`, for which the inhibition is 0% (inactive).
With `O=C(N1CCCC1)n1ncc(-c2cc(F)cc(F)c2)n1` the figure was 10% (inactive); with `CN(C(=O)n1ccnn1)c1ccccc1`, 25% (inactive).
Then `O=C(N1CCCC1)n1ncc(-c2ccc(Oc3ccccc3)cc2)n1`, with 45% (inactive); and `O=C(N(c1ccccc1)c1ccccc1)n1ccnn1`, with 5% (inactive).
Then `CC(C)(C)C1CCN(C(=O)n2ncc(C(O)(c3ccccc3)c3ccccc3)n2)CC1`, with 45% (inactive); and `O=C(N1CCCC1)n1ncc(-c2ccccc2)n1`, with 35% (inactive).
In the case of `O=C(n1ccnn1)n1c2ccccc2c2ccccc21`, the inhibition is 25% (inactive).
With `O=C(N1CCCC1)n1ncc(-c2ccc(-c3ccccc3)cc2)n1` the figure was 25% (inactive).
Then `C=CCN(CC=C)C(=O)n1ccnn1`, with 25% (inactive); and `CCN(CC)C(=O)n1ccnn1`, with 0% (inactive); and `COCCCC1CCCCN1C(=O)n1ncc(C(O)(c2ccccc2)c2ccccc2)n1` (configuration not stated), with 5% (inactive).
With `CC1CCN(C(=O)n2ncc(C(C)(C)O)n2)CC1` the figure was 35% (inactive); with `O=C(N1CCCCC1)n1ccnn1`, 20% (inactive); with `O=C(N1CCCC1)n1ncc(C(O)(c2ccccc2)c2ccccc2)n1`, 0% (inactive).
As for `O=C(N(c1ccccc1)c1ccccc1)n1ncc(C(O)(c2ccccc2)c2ccccc2)n1`, the inhibition is 65%.
With `O=C(N1CCCCC1)n1ncc(C(O)(c2ccccc2)c2ccccc2)n1` the figure was 10% (inactive); with `O=C(N1CCOCC1)n1ncc(C(O)(c2ccccc2)c2ccccc2)n1`, 15% (inactive); with `O=C(N1CCOCC1)n1ccnn1`, 40% (inactive).
With `CC(C)(C)C1CCN(C(=O)n2ncc(C3(O)CCCCC3)n2)CC1`, the inhibition is 20% (inactive).
As to `COc1ccc2cc(-c3cnn(C(=O)N4CCCCC4)n3)ccc2c1`, the inhibition is 20% (inactive).
Then `O=C(N1CCc2ccccc2C1)n1ncc(C(O)(c2ccccc2)c2ccccc2)n1`, with 35% (inactive).
`O=C(N1CCCC1)n1ncc(C2(O)CCCCC2)n1`: the inhibition is 25% (inactive).
Turning to `O=C(OC(c1ccccc1)c1cnn(C(=O)N2CCCCC2)n1)N1CCCCC1` (configuration not stated), the inhibition was 15% (inactive).
With `C=CCN(CC=C)C(=O)n1ncc(-c2ccccc2)n1` the figure was 5% (inactive).
With `O=C(N1CCC(C(O)(c2ccccc2)c2ccccc2)CC1)n1nccn1` the figure was 15% (inactive); with `CC(C)(O)c1cnn(C(=O)N2CCCCC2)n1`, 25% (inactive).
With `COCC1CCCCN1C(=O)n1ncc(C(O)(c2ccccc2)c2ccccc2)n1` (configuration not stated) the figure was 15% (inactive).
For the molecule `O=C(N1CCOCC1)n1ncc(-c2ccc(OC(F)(F)F)cc2)n1`, the inhibition is 40% (inactive).
With `CN(C)C(=O)n1ccnn1` the figure was 0% (inactive).
